# Columns and labels:
# [1] = Anticancer activity against human HNE1 cells by MTT assay; format: functional; details: read-out: ID50 (the source's name)
# In short: (§1)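 MTT assay of human tumour cell lines (Bel-7404 liver, MCG stomach, HNE1 nasopharyngeal carcinoma) run in the absence of light. ID50 is taken as the concentration giving 50% cell death, in ug/ml.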
# BEL-7404 tumor cell line [2] = assay: Anticancer activity against human Bel7404 cells by MTT assay; format: functional; details: read-out: ID50 (the source's name); in short: as §1
# [3] = Anticancer activity against human MCG cells by MTT assay; format: functional; details: read-out: ID50 (the source's name); in short: as §1
# [4] = Partition coefficient of the compound; format: ADME; details: octanol/water
# In short: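 Compound distributed between the two non-miscible solvents octanol and water. Reported as the octanol/water partition ratio.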
# BEL-7404 tumor cell line [5] = assay: Anticancer activity against human Bel7404 cells at 6.25 ug/ml after 18 hrs by MTT assay; format: functional
# In short: (§2)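 Human tumour cells (Bel-7404 liver, MCG stomach, HNE1 nasopharyngeal) exposed to compound in solution for 18 h at 37 °C under air with 5% CO2, either kept in the dark or irradiated at 650 nm, 20 J/cm². Viability read by MTT; activity reported as percent cell death.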
# [6] = Anticancer activity against human HNE1 cells at 6.25 ug/ml after 18 hrs by MTT assay; format: functional; in short: as §2
# BEL-7404 tumor cell line [7] = assay: Anticancer activity against human Bel7404 cells with irradiation at 6.25 ug/ml after 18 hrs by MTT assay; format: functional
# In short: (§3)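 Human tumour cells (Bel-7404, MCG, HNE1) incubated 18 h with compound at 6.25 ug/ml at 37 °C in air with 5% CO2. Cells irradiated at 650 nm, 20 J/cm²; parallel wells kept unirradiated. Cell death rate read by MTT.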
# [8] = Anticancer activity against human HNE1 cells with irradiation at 6.25 ug/ml after 18 hrs by MTT assay; format: functional; in short: as §3
# [9] = Anticancer activity against human MCG cells with irradiation at 6.25 ug/ml after 18 hrs by MTT assay; format: functional; in short: as §3
# [10] = Anticancer activity against human MCG cells at 6.25 ug/ml after 18 hrs by MTT assay; format: functional; in short: as §2
SMILES,IC50 [1] [µg/mL],IC50 (BEL-7404 tumor cell line [2]) [µg/mL],IC50 [3] [µg/mL],Ratio [4],Activity (BEL-7404 tumor cell line [5]) [%],Activity [6] [%],Activity (BEL-7404 tumor cell line [7]) [%],Activity [8] [%],Activity [9] [%],Activity [10] [%]
O=C([C@H](O)[C@@H](O)[C@H](O[C@@H]1O[C@H](CO)[C@H](O)[C@H](O)[C@H]1O)[C@H](O)CO)N1CCNCC1 [GALACTOSYLATEDPIPERAZINE],> 50,> 50,> 50,–,–,–,–,–,–,–
Nc1ccc(-c2c3nc(c(-c4ccc(N)cc4)c4ccc([nH]4)c(-c4ccc(N)cc4)c4nc(c(-c5ccc(N)cc5)c5ccc2[nH]5)C=C4)C=C3)cc1,28,33,24,42,–,–,–,–,–,–
O=C([C@H](O)[C@@H](O)[C@H](O[C@@H]1O[C@H](CO)[C@H](O)[C@H](O)[C@H]1O)[C@H](O)CO)N1CCN(c2ccc(-c3c4nc(c(-c5ccc(N6CCN(C(=O)[C@H](O)[C@@H](O)[C@H](O[C@@H]7O[C@H](CO)[C@H](O)[C@H](O)[C@H]7O)[C@H](O)CO)CC6)cc5)c5ccc([nH]5)c(-c5ccc(N6CCN(C(=O)[C@H](O)[C@@H](O)[C@H](O[C@@H]7O[C@H](CO)[C@H](O)[C@H](O)[C@H]7O)[C@H](O)CO)CC6)cc5)c5nc(c(-c6ccc(N7CCN(C(=O)[C@H](O)[C@@H](O)[C@H](O[C@@H]8O[C@H](CO)[C@H](O)[C@H](O)[C@H]8O)[C@H](O)CO)CC7)cc6)c6ccc3[nH]6)C=C5)C=C4)cc2)CC1,33,29,35,18,19,19,96,96,96,19
O=c1[nH]cc(F)c(=O)[nH]1 [FLUOROURACIL],–,–,–,–,29,29,–,–,–,29

# Source: ChEMBL document CHEMBL1146147, “Study on synthesis and biological activity of a galactosylated piperazinyl porphyrin” (Bioorg Med Chem Lett, 2006)
